Experimental data published in ChEMBL document CHEMBL3352374, “Discovery of novel Bcr-Abl inhibitors targeting myristoyl pocket and ATP site” (Bioorg Med Chem, 2014).
pIC50: −log10 of the molar value.

Legend:
[1] = tested on: K562; test: Antiproliferative activity against Bcr/Abl positive human K562 cells after 48 hrs by MTT method; format: functional, cell-based; conditions: K562, 48 h
How it was run: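 Bcr–Abl positive K562 cells in exponential growth plated at 1 × 10⁴ cells/well and incubated 24 h at 37 °C. Compounds then added at various concentrations for 48 h. MTT (5 mg/mL) added for 4 h at 37 °C, supernatant discarded, formazan dissolved in DMSO. Absorbance read at 570 nm.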

[2] = molecular target: Bcr/Abl fusion protein (Homo sapiens, UniProt P00519); test: Inhibition of BCR/ABL (unknown origin) after 40 mins by ADP-Glo kinase assay; format: protein assay
Sequence of Bcr/Abl fusion protein (P00519 whole entry, the tested form may be a part): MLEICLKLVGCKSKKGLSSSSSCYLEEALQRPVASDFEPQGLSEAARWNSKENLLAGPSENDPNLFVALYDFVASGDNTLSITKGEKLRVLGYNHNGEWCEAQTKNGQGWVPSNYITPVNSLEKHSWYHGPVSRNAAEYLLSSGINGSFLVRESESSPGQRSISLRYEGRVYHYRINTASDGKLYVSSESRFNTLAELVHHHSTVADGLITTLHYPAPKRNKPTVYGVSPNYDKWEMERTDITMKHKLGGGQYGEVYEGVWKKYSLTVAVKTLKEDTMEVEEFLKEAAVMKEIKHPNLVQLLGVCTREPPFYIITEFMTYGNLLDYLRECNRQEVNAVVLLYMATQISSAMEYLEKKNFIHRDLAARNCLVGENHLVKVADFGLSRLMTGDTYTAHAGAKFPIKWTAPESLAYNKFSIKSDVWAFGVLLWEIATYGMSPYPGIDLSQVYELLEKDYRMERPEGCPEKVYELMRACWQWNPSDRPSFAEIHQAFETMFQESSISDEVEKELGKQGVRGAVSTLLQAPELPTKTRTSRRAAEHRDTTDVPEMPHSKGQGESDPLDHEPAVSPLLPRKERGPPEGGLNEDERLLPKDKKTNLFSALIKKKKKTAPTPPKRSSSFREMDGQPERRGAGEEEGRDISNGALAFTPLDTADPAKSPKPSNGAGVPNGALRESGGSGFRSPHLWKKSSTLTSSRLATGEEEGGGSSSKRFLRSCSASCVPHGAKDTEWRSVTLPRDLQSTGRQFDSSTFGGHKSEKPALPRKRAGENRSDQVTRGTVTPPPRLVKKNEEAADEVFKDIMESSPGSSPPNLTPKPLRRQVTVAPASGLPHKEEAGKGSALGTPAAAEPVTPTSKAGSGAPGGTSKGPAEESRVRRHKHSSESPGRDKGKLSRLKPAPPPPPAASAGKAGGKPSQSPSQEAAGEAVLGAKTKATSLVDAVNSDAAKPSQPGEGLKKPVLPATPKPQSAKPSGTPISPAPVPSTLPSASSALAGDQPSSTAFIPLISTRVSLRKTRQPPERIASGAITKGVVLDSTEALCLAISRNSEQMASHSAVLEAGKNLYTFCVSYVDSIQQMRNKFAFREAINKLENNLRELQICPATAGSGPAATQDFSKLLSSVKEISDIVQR
Sequence of Bcr/Abl fusion protein (P11274 whole entry, further chain, the tested form may be a part): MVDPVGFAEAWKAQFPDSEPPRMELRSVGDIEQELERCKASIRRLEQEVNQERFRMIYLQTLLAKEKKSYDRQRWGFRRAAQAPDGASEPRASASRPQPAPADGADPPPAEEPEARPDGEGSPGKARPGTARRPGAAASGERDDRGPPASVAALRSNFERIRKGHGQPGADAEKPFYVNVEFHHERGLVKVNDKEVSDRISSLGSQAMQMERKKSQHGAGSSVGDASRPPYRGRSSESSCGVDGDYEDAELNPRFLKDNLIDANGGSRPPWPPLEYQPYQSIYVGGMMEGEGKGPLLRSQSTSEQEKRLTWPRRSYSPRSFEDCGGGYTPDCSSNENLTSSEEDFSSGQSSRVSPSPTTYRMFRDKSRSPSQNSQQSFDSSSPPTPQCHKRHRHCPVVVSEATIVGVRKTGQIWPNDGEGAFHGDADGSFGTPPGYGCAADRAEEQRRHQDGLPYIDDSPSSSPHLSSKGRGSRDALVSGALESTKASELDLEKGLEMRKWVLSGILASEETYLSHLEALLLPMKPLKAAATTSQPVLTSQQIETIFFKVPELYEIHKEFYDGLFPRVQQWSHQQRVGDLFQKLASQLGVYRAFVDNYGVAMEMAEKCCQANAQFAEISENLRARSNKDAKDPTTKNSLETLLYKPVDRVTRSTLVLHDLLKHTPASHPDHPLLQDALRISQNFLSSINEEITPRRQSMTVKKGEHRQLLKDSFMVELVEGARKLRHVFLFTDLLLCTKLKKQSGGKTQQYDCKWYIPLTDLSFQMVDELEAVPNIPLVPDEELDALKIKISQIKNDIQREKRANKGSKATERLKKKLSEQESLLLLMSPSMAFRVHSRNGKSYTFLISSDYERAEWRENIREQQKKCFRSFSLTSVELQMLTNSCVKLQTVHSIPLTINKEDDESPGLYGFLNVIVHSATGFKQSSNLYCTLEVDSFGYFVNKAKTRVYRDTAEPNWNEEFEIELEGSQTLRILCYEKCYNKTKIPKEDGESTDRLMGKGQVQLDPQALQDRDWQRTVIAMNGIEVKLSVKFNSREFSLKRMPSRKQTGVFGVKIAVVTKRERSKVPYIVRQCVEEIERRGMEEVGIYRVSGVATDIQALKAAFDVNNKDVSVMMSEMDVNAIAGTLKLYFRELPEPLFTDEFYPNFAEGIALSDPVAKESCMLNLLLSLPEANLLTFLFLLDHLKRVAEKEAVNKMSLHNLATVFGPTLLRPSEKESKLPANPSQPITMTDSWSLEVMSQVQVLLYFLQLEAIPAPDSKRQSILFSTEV

| pIC50 [1] | pIC50 [2] | Structure (SMILES) |
| --- | --- | --- |
| 3.25 | 3.58 | O=C(c1ccc(-c2cc(Nc3ccc(Cl)cc3Cl)ncn2)cc1)N1CCN(C(=O)c2cccc(C(F)(F)F)c2)CC1 |
| 4.67 | 7.15 | O=C(c1ccc(-c2cc(Nc3ccccc3Cl)ncn2)cc1)N1CCN(C(=O)c2ccccc2Cl)CC1 |
| 3.51 |  | O=C(c1ccc(-c2cc(Nc3ccc(Br)cc3)ncn2)cc1)N1CCN(C(=O)c2ccccc2F)CC1 |
| 3.55 | 4.10 | O=C(c1ccc(-c2cc(Nc3ccc(C(F)(F)F)cc3)ncn2)cc1)N1CCN(C(=O)c2ccccc2F)CC1 |
| < 3.30 |  | Cc1ccc(Nc2cc(-c3ccc(C(=O)N4CCN(C(=O)c5ccccc5F)CC4)cc3)ncn2)cc1 |
| < 3.30 | < 3.30 | O=C(c1ccc(-c2cc(Nc3ccc(Cl)c(Cl)c3)ncn2)cc1)N1CCN(C(=O)c2ccccc2F)CC1 |
| < 3.30 | < 3.30 | Cc1ccc(Nc2cc(-c3ccc(C(=O)N4CCN(C(=O)c5ccccc5F)CC4)cc3)ncn2)cc1Cl |
| 4.22 | 6.89 | O=C(c1ccc(-c2cc(Nc3cc(C(F)(F)F)cc(C(F)(F)F)c3)ncn2)cc1)N1CCN(C(=O)c2ccccc2F)CC1 |
|  | < 3.30 | CC(C)(C)c1ccc(Nc2cc(-c3ccc(C(=O)N4CCN(C(=O)c5ccccc5Cl)CC4)cc3)ncn2)cc1 |
| 3.99 |  | COc1cccc(Nc2cc(-c3ccc(C(=O)N4CCN(C(=O)c5ccccc5Cl)CC4)cc3)ncn2)c1 |
| < 3.30 | < 3.30 | O=C(c1ccc(-c2cc(Nc3cccc(Br)c3)ncn2)cc1)N1CCN(C(=O)c2ccccc2F)CC1 |
| 4.09 | 3.85 | O=C(c1ccc(-c2cc(Nc3ccccc3Cl)ncn2)cc1)N1CCN(C(=O)c2ccccc2F)CC1 |
| 3.44 | 3.56 | O=C(c1ccc(-c2cc(Nc3ccc(F)cc3)ncn2)cc1)N1CCN(C(=O)c2ccccc2F)CC1 |
| < 3.30 | < 3.30 | O=C(c1ccc(-c2cc(Nc3ccc(F)c(F)c3)ncn2)cc1)N1CCN(C(=O)c2ccccc2F)CC1 |
| 4.84 | 7.30 | O=C(c1ccc(-c2cc(Nc3ccccc3F)ncn2)cc1)N1CCN(C(=O)c2ccccc2F)CC1 |
|  | 6.06 | O=C(c1ccc(-c2cc(Nc3cccc(C(F)(F)F)c3)ncn2)cc1)N1CCN(C(=O)c2ccccc2F)CC1 |
| 4.75 | 7.77 | O=C(c1ccc(-c2cc(Nc3cccc(F)c3)ncn2)cc1)N1CCN(C(=O)c2ccccc2F)CC1 |
| < 3.30 | 3.45 | CC(C)(C)c1ccc(Nc2cc(-c3ccc(C(=O)N4CCN(C(=O)c5ccccc5F)CC4)cc3)ncn2)cc1 |
|  | 4.04 | O=C(c1ccc(-c2cc(Nc3cccc(Cl)c3)ncn2)cc1)N1CCN(C(=O)c2ccccc2F)CC1 |
| 4.06 | 5.84 | O=C(c1ccc(-c2cc(Nc3ccc(F)cc3)ncn2)cc1)N1CCN(C(=O)c2cccc(C(F)(F)F)c2)CC1 |
| 5.39 |  | Cc1ccc(NC(=O)c2ccc(CN3CCN(C)CC3)cc2)cc1Nc1nccc(-c2cccnc2)n1 [IMATINIB] |
| < 3.30 | < 3.30 | CC(C)c1cccc(Nc2cc(-c3ccc(C(=O)N4CCN(C(=O)c5ccccc5F)CC4)cc3)ncn2)c1 |
| < 3.30 | < 3.30 | O=C(c1ccc(-c2cc(Nc3ccc(Cl)cc3Cl)ncn2)cc1)N1CCN(C(=O)c2ccccc2F)CC1 |
|  | 4.79 | COc1cccc(Nc2cc(-c3ccc(C(=O)N4CCN(C(=O)c5ccccc5F)CC4)cc3)ncn2)c1 |
| 4.59 | 6.25 | O=C(c1ccc(-c2cc(Nc3cccc(C(F)(F)F)c3)ncn2)cc1)N1CCN(C(=O)c2cccc(C(F)(F)F)c2)CC1 |
|  | 5.22 | O=C(c1ccc(-c2cc(Nc3cccc(F)c3)ncn2)cc1)N1CCN(C(=O)c2ccccc2Cl)CC1 |
|  | 6.41 | CC(=O)c1cccc(Nc2cc(-c3ccc(C(=O)N4CCN(C(=O)c5ccccc5F)CC4)cc3)ncn2)c1 |
| 3.97 | 4.87 | COc1cccc(Nc2cc(-c3ccc(C(=O)N4CCN(C(=O)c5cccc(C(F)(F)F)c5)CC4)cc3)ncn2)c1 |
